Not all results are given here.
Apaf1 activ: human Apaf-1 activation; activity change, negative = activation, % at 20 µM; Apaf-1 apoptosome caspase-3 activation, DEVD-Rh110 fluorescence; stronger effect = lower value; 0.31% of 330,000 active;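 active = activity change at or below -40% at 20 µM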
Target sequence (O14727 whole entry, looked up): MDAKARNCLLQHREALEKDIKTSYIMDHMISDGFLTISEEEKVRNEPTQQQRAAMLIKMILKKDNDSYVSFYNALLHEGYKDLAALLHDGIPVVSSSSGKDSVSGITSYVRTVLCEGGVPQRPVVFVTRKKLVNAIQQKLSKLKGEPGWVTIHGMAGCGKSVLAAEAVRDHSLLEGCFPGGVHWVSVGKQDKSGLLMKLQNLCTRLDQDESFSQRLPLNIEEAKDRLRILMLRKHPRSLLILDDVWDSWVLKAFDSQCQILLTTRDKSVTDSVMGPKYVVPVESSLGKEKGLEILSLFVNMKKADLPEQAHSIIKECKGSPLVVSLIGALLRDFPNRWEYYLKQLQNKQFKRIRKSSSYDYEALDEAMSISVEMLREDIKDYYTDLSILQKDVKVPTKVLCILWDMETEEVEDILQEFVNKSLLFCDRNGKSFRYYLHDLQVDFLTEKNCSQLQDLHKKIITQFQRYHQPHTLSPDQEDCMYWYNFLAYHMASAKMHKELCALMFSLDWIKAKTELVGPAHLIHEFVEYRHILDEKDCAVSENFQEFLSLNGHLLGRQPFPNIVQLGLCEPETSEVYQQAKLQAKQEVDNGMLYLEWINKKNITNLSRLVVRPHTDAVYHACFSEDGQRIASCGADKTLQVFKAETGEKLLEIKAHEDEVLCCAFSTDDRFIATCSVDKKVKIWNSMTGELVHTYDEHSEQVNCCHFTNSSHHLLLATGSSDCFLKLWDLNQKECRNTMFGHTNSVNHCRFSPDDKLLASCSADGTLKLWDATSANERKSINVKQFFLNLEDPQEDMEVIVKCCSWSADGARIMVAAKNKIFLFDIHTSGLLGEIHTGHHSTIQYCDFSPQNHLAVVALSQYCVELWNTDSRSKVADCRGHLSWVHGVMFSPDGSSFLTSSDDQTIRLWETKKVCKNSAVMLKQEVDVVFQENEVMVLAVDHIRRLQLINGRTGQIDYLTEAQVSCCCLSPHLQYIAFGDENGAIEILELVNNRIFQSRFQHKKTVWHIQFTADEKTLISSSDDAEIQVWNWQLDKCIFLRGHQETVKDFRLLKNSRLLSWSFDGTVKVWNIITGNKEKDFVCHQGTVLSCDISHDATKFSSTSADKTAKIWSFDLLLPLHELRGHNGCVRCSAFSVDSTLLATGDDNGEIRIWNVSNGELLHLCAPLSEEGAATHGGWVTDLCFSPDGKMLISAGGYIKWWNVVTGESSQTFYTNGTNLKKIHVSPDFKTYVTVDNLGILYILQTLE
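Assay system – biochemical Apaf-1 apoptosome reconstitution · Medium – 20 mM HEPES buffer, pH 7.5, containing CHAPS and BSA · Incubation – 30 min preincubation, 50 min reaction, room temperature · Measured by – Caspase-3-released Rh110 fluorescence, 540 nm emission, 480 nm excitation · Read-out – Caspase-3 cleavage activity downstream of Apaf-1 activation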
Rh110 interf act: Rh110 signal interference in Apaf-1 activator counter-screen; shares compounds with Apaf1 activ; Rh110 fluorescence interference, quenched caspase reaction, Ex480/Em540; fluorescence interference (activity change), % at 20 µM, hits read low; 980 tested, under 10 active; AID 504616;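 active = mean activity change at or below -40% when tested at 20 µM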
Apaf-1 act conf2: Apaf-1 (human) activation, single-dose confirmed. activity change, negative = activation, % at 20 µM. shares compounds with Apaf1 activ. reconstituted apoptosome caspase-3 activity, DEVD-Rh110 fluorescence; stronger effect = lower value. 5% of 980 active;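 active = mean activity change at or below -40%, meaning activation of 40% or more, at 20 µM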
* marks the source's active call; other numbers are inactive results; x = not tested or not shown.

SMILES | Apaf1 activ | Rh110 interf act | Apaf-1 act conf2
CS(=O)(=O)Nc1ccc(C(=O)Nc2ccc3c(c2)OCO3)cc1 | -58* | -4 | 1
COc1ccc(-c2cc(=O)oc3cc(OCC(=O)Nc4ccc(CCO)cc4)ccc23)cc1 | -55* | 0 | -20
COc1ccc(C)cc1NC(=O)CN1C(=O)C2CC=CCC2C1=O (configuration not stated) | -315* | 1 | 9
CC(Oc1ccc2ccccc2c1)C(=O)NNC(=O)Nc1ccccc1F (configuration not stated) | -132* | -5 | 11
COc1ccccc1N1CCN(C(c2cccs2)C(C)NS(=O)(=O)c2ccccc2)CC1 (configuration not stated) | 55 | x | x
O=C(NNc1cc(N2CCOCC2)nc(N2CCOCC2)n1)c1ccc(Cl)cc1Cl | 47 | x | x
CC1(C)Cc2c(sc3nc(N/N=C/c4ccccc4)[nH]c(=O)c23)CO1 | -236* | 4 | 12
Cc1oc2cc(OCC(=O)O)ccc2c(=O)c1Oc1ccccc1 | -100* | 4 | 12
COC(=O)CCC(=O)OC1(C)C(=O)C2=CN(CCCCO)C(c3ccc(OC)cc3)=CC2=C(Br)C1=O (configuration not stated) | 80 | x | x
Cn1cc([N+](=O)[O-])c(C(=O)NNC(=O)c2ccc([N+](=O)[O-])cc2Cl)n1 | -161* | 1 | 0
Cc1c(Cl)cnc(NC(=O)COC(=O)c2ccc([N+](=O)[O-])s2)c1Cl | 40 | x | x
N=c1n(CC(=O)c2ccc(Br)s2)c2ccccc2n1Cc1ccccc1 | 42 | x | x
CC[C@@H](C)[C@H](CNC)NC[C@@H](Cc1cccc2ccccc12)NCCc1cccc(C(F)(F)F)c1 | 70 | x | x
CCN1CCN(c2ccc(NC(=O)CCc3c(C)nc4c(-c5ccccc5)c(C)nn4c3C)cc2)CC1 | 48 | x | x
N#Cc1c(N2CCCC(O)C2)nc(N)c2c(N)nc3c(c12)CC(=O)N3C12CC3CC(CC(C3)C1)C2 (configuration not stated) | 98 | x | x
COc1ccc(OC)c(NC(=O)CS(=O)(=O)Cc2nc(-c3ccccc3C)oc2C)c1 | -50* | 2 | 4
Cc1ccc2c(c1)c1ccc3c(c1n2C)C(=O)C=CC3=O | 57 | x | x
Cc1ccc(NC(=O)c2ccc(CN3CCc4ccccc4C3)cc2)cc1 | 48 | x | x
O=S(=O)(c1cccc2cccnc12)N1CCCCC1 | -44* | x | x
CCCOc1cc2c(C#N)c(N3CCCC3)nc(N)c2c(N)n1 | 98 | x | x
COc1ccc(Nc2ccc3c(c2)=NC2(CCCCC2)[N+]=3[O-])cc1 | 80 | x | x
Cc1ccc2nc(-c3cccnc3)c(NC3CCCCC3)n2c1 | -50* | 5 | 14
CCOc1ccc(NC(=O)CN(C)C(=O)c2ccccc2OCc2cccc(C)c2)cc1OCC | 46 | x | x
CN1CCN(c2cc(N3CCN(C(=O)c4ccco4)CC3)c3c4c(onc24)-c2ccccc2C3=O)CC1 | 82 | x | x
COC(=O)CCC(=O)OC1(C)C(=O)C2=CN(CC(C)C)C(c3ccc(OC)cc3)=CC2=C(Br)C1=O (configuration not stated) | 52 | x | x
SMILES | Apaf1 activ | Rh110 interf act | Apaf-1 act conf2
CC(=O)Nc1ccc(S(=O)(=O)NCc2ccc3c(c2)cc(C)n3C)cc1 | 51 | x | x
COc1ccc(CNC[C@@H](CCCCN(C)Cc2ccc(OC)cc2)N2C[C@H](c3ccccc3)N(CCc3ccc(Cl)c(Cl)c3)C(=O)C2=O)cc1 | 49 | x | x
O=c1[nH]c(Nc2ccccc2)cc2ccccc12 | 96 | x | x
O=C(c1ccc(Cl)c(S(=O)(=O)N2CCCCCC2)c1)N1CCCC(C(F)(F)F)C1 (configuration not stated) | 60 | x | x
CC(=O)Nc1ccc(S(=O)(=O)NC2=C(N3CCN(c4ccc(F)cc4)CC3)C(=O)c3ccccc3C2=O)cc1 | 64 | x | x
CC(C)C(=O)Nc1cccc(-c2cn3ccsc3n2)c1 | 67 | x | x
COc1cccc(N2C(=O)CC(Nc3ccc(N4CCOCC4)cc3)C2=O)c1 (configuration not stated) | -393* | 1 | 16
O=C(CCN1CCN(C(c2ccccc2)c2ccccc2)CC1)N/N=C/c1ccc(O)cc1O | -236* | 8 | 14
C=CCC[C@@H](Cc1ccc(F)cc1)C(=O)OC[C@@H]1CCCN1C(=O)[C@@H](CC=C)CC(=O)N(CCO)Cc1ccccc1 | 48 | x | x
O=C(c1cccs1)[C@@H]1[C@@H]2C(=O)N(Cc3ccc4c(c3)OCO4)C(=O)[C@@H]2C2c3ccccc3C=CN21 (some centres not stated) | 82 | x | x
N#Cc1c2c(c(-n3cnc4ccccc43)n3c1nc1ccccc13)CCC2 | 45 | x | x
O=C(C1CCCCC1)N(Cc1ccccc1)c1ccccn1 | -154* | -5 | 2
Cc1cc(C)cc(OCC(=O)Nc2ccc(N3CCCC3)cc2)c1 | 41 | x | x
O/N=C(\c1ccccn1)C1CC1c1ccccc1 (configuration not stated) | -63* | 16 | 15
COc1cc(OC)c2c(-c3ccccc3)cc(=O)oc2c1C(CCN1CCCC1)c1ccc2c(c1)OCO2 (configuration not stated) | 49 | x | x
CC(=O)N(C1=C(Cl)C(=O)c2ccccc2C1=O)C1CCCCC1 | 85 | x | x
O=C(CC1Nc2cccc3cccc(c23)NC1=O)Nc1ccccc1 (configuration not stated) | 96 | x | x
CC[C@@H](C)[C@@H]1CN([C@@H](C)CN2CCC[C@H]2CN2C(N)=NC[C@H]2CC(C)C)C(=N)N1CCc1ccc(Cl)c(Cl)c1 | 52 | x | x
Cc1ccc(NC(=O)CC(C)N2CCCC2)cc1 (configuration not stated) | -79* | 10 | 13
N#CCCN(C(=O)COC(=O)C12CC3CC(CC(O)(C3)C1)C2)c1ccc(F)cc1 | 43 | x | x
COc1ccc(S(=O)(=O)NCc2ccc3c(c2)cc(C)n3C)cc1 | 51 | x | x
Cc1cn([C@H]2C[C@H](N=[N+]=[N-])[C@@H](CO)O2)c(=O)[nH]c1=O | -43* | 6 | -3
CCn1cc(C(=O)NCCCOC)c(=O)c2cc(S(=O)(=O)N(C)C)ccc21 | -303* | -5 | 8
CCN(CC(=O)Nc1c(F)cccc1F)C(=O)Cc1ccsc1 | 52 | x | x
COc1ccc(CC(=O)N(C)CC(=O)Nc2ccccc2Cl)cc1S(=O)(=O)N1CCOCC1 | 59 | x | x
SMILES | Apaf1 activ | Rh110 interf act | Apaf-1 act conf2
Cc1ccc(S(=O)(=O)NC2=C(N3CCN(c4ccccc4F)CC3)C(=O)c3ccccc3C2=O)cc1 | 76 | x | x
C#CCOCCOCCOCCNc1nc(N2CCOCC2)nc(N2CCN(C(=O)[C@H](CCCCN)n3cc(CN)nn3)CC2)n1 | 49 | x | x
COc1ccc(N2CCN(Cc3nc4scc(-c5ccccc5)c4c(=O)[nH]3)CC2)cc1 | 44 | x | x
O=S(=O)(/N=C/N1CCOCC1)c1ccc(Cl)cc1 | 43 | x | x
C#CCOCCOCCOCCNc1nc(N2CCN(C(=O)CCCCCCCCCCNC(=O)[C@H](CCCCN)n3cc(CCO)nn3)CC2)nc(N2CCN(C(=O)CCCCCCCCCCNC(=O)[C@H](CCCCN)n3cc(CCO)nn3)CC2)n1 | 64 | x | x
COc1cc(NCc2ccccc2)c2ncn(Cc3ccccc3)c2c1 | 50 | x | x
COC(=O)C1=C(C)N(Cc2ccccc2)C(=NCC(C)C)N[C@H]1c1cccc(F)c1 | 44 | x | x
CC(=O)Nc1ccc(N2CC(C)(C)C2=O)cc1 | -58* | 6 | 11
COc1ccc(CNC(=O)c2c(N)n(CCCN3CCOCC3)c3nc4ccccc4nc23)cc1 | 87 | x | x
CCOC(=O)c1c2c(n(C)c1C)C(=O)C(=O)c1ccc(Br)cc1-2 | 96 | x | x
Nc1ccc2c(c1)C(=O)C(=O)c1ccccc1-2 | 98 | x | x
Cc1cc2nn(-c3ccc(Cl)cc3)nc2cc1N | 49 | x | x
Cc1cc(C)c(C#N)c(SCC(=O)Nc2nonc2N)n1 | 64 | x | x
Cc1ccc(C)c(NC(=O)CN(C)C(=O)c2cccc(S(=O)(=O)N3CCN(Cc4ccccc4)CC3)c2)c1 | 41 | x | x
CCOC(=O)c1c(C)oc2c1c(C=NCCC(=O)O)c(O)c1ccccc12 | 81 | x | x

Bioassay records from PubChem.
